Assay results collected from several papers.
Lines come from different studies, so protocols differ.
Effect on: cell growth or viability

SMILES	cell line	technique	time	measurement	result
CC(C)(C)c1cnc(CSc2cnc(NC(=O)C3CCN(C(=O)CCCCCCCN4Cc5cc6c(cc5C4)C(=O)N(C4CCC(=O)NC4=O)C6=O)CC3)s2)o1 (stereo not shown)	MES-SA	MTT	–	IC50	0.0853 µM
COC(=O)c1cc(C(C)=NNc2nc(-c3ccc(C)cc3)cs2)ccc1O	human Skin fibroblast	MTT	96 h	IC50	10.2 µM
NC(=O)C1CN(C(=O)CCl)c2ccccc2O1 (stereo not shown)	BT-474	fluorescence	5 days	IC50	17.5 µM
COc1cc([C@@H]2c3cc4c(cc3[C@@H](O[C@@H]3O[C@@H]5CO[C@@H](C)O[C@H]5[C@H](O)[C@H]3O)[C@H]3COC(=O)[C@H]23)OCO4)cc(OC)c1O	SK-HEP1	SRB	72 h	IC50	2.7 µM
CO[C@H]1[C@H](O[C@H]([C@H]2O[C@@H](n3ccc(=O)[nH]c3=O)[C@H](O)[C@@H]2O)[C@H](NCCCNC(=O)[C@@H](NC(=O)[C@@H](NC(=O)N[C@H](C(=O)O)C(C)C)[C@@H]2CCN=C(N)N2)[C@@H](OC(=O)CCCCCCCCCCCCN(O)C(=N)N)C(C)C)C(=O)O)O[C@H](CN)[C@H]1O	BT-474	WST-1	–	IC50	0.85 µM
COc1cccc2c1C(=O)c1c(O)c3c(c(O)c1C2=O)C[C@@](O)(C(=O)CO)C[C@@H]3O[C@H]1C[C@H](N)[C@H](O)[C@H](C)O1	human Skin fibroblast	MTT	24 h	IC50	> 100 µM
CO[C@H]1[C@H](O[C@H]([C@H]2O[C@@H](n3ccc(=O)[nH]c3=O)[C@H](O)[C@@H]2O)[C@H](NCCCNC(=O)[C@@H](NC(=O)[C@@H](NC(=O)N[C@H](C(=O)O)C(C)C)[C@@H]2CCN=C(N)N2)[C@@H](O)C(C)C)C(=O)O)O[C@H](CN)[C@H]1O	BT-474	WST-1	–	IC50	> 35 µM
Cc1nc(NC(=O)N2CCC[C@H]2C(N)=O)sc1-c1ccnc(C(C)(C)C(F)(F)F)c1	NCI-H1563	ATP luminescence	5 days	EC50	7.42 µM
CONC(=O)c1cccc2c1cc(C)n2-c1nc2c(c(NCc3ccccc3)n1)CCCN2	MOLM16	–	72 h	IC50	0.4 µM
CCc1oc2cc(S(=O)(=O)Nc3ccc(S(=O)(=O)Nc4nccs4)cc3)ccc2c1C(=O)c1cc(Br)c(O)c(Br)c1	human Skin fibroblast	MTT	96 h	IC50	146 µM
C[C@H](Nc1ccc2c(c1)OCCn1cc(N3C(=O)OC[C@H]3C(F)F)nc1-2)C(N)=O	NCI-H1563	ATP luminescence	5 days	EC50	0.149 µM
C[C@H]1[C@H](C)CC[C@]2(C(=O)O)CC[C@]3(C)C(=CC[C@@H]4[C@@]5(C)CC[C@H](O)C(C)(C)[C@@H]5CC[C@]43C)[C@H]12	human Skin fibroblast	MTT	24 h	IC50	32.3 µM
Cc1cc2c(C(=O)O)cccc2n1-c1nc2c(c(NCc3ccccc3)n1)CCCN2	MOLM16	–	72 h	IC50	0.7 µM
